Compounds with a hit are over-represented: about 3.3% of the library has one in this group of screens.
PMI act satM6P: PMI (human) activation, high substrate; actives 0.34% (n = 190,000); activation factor at 20 µM; P34949; coupled PMI enzyme assay, resazurin fluorescence, 20 min; active compounds read high; 1 = untreated enzyme, 0 = substrate-free blank; AID 1216;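 active = activation factor of 2 or more at 20 µM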
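assay system = human phosphomannose isomerase with PGI, G6PDH, diaphorase coupling enzymes | quantity = 15 ng/mL PMI | incubation = enzyme reaction with compound 20 min at room temperature | medium = HEPES pH 7.4 buffer with MgCl2 and Tween-20 | compound dosing = one concentration, 20 µM, in 1% DMSO | measured by = Diaphorase-driven resazurin-to-resorufin fluorescence, excitation 544, emission 590 nm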
ABCB1 block: human ABCB1 inhibition, ABCG2 as counter-screen | P08183 | CCRF-Adr cells, JC-1 efflux, flow cytometry | inhibition, % at 6.6 µM | actives 0.067% (n = 190,000) | AID 1326; in the data active = inhibition above about 40%;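 note: higher value means more JC-1 retained so stronger ABCB1 efflux block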
Cl transport mod: modulators of human KCC2 chloride dependent transport. B-score of Tl+ flux slope (higher = more flux/activation; lower = inhibition) at 10 µM. KCC2 cells, thallium flux FluoZin-2 fluorescence. actives 2.2% (n = 190,000). AID 1456;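 active = thallium flux slope and its plate-corrected score both differing from the plate sample mean at a set confidence after two filtering rounds, in either direction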;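 note: slope of fluorescence scaled to starting intensity during 10 to 20 s after thallium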
PMI activator: increases human mannose-6-phosphate isomerase activity; purified human PMI, coupled resazurin fluorescence, 20 min; active compounds read high; 1 = vehicle control, 0 substrate-free wells; actives 0.005% (n = 190,000); P34949; activation factor at 20 µM;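 active = activation factor of 2 or more at 20 µM, relative to plate controls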
ABCG2 block: human ABCG2 inhibition, ABCB1 as counter-screen | inhibition, % at 6.6 µM | actives 0.1% (n = 190,000) | IgMXP3 cells, JC-1 efflux, flow cytometry | Q9UNQ0;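 active = inhibition above 80%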
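material = IgMXP3 (ABCG2) plus far-red-tagged CCRF-Adr (ABCB1) cells | amount = 3 million cells/mL, equal mix of both lines | also added = JC-1 transporter substrate | dosing = one concentration, 6.6 µM final | schedule = 10 min at 25 °C | measured by = flow cytometric JC-1 green MFI at 530 nm | read-out basis = percent efflux inhibition, scaled nicardipine 100% to DMSO 0%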
ROMK mod: human ROMK K+ channel modulation, primary screen; P48048; Tet-inducible ROMK, thallium flux fluorescence; actives lie on both sides; B-score at 10 µM; actives 2% (n = 130,000);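 active = signal ratio slope over the read window, or its plate-corrected B-score, at least 3 SD from the plate mean, either direction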;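 note: B-score of the F/F0 ratio slope over 7 to 12 s after thallium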
Target sequence (P48048 whole entry, looked up): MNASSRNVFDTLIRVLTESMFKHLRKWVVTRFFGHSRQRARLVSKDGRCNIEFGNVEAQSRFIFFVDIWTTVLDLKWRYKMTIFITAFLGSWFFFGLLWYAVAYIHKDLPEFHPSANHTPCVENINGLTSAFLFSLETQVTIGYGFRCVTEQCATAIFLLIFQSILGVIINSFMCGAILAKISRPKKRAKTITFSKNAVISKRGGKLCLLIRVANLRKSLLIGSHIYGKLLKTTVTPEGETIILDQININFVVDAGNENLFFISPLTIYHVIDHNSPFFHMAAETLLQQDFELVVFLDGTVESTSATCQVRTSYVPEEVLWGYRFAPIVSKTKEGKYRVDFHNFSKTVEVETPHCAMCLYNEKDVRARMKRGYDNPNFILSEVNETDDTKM
KCC2 secondary: KCC2 (human) modulation, secondary assay. HEK293-KCC2, thallium flux, FluoZin2 fluorescence; active compounds read high. normalised thallium flux (F/F0 slope) at 10 µM. shares compounds with Cl transport mod. actives 15% (n = 3,700);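 active = thallium flux slope above the same plate's solvent-only control mean plus 3 SD; inconclusive = the two replicate wells disagree; inactive = no significant difference from solvent-only control wells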
KCC2 bumet counter: thallium flux persisting under bumetanide in KCC2 cells, counter-screen secondary assay. shares compounds with Cl transport mod. HEK293-KCC2 + bumetanide/ouabain, thallium flux FluoZin2; active compounds read high. normalized thallium flux at 10 µM. actives 49% (n = 3,700). AID 1714;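 active = thallium entry rate above the same plate's blocked-transporter control wells by more than 3 SD; inconclusive = the two repeat wells disagree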;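 note: raw slope of fluorescence over initial fluorescence between 10 and 20 s after thallium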
KCC2 secondary2: confirmation of human KCC2 transport modulators | shares compounds with Cl transport mod | HEK293-KCC2, thallium flux FluoZin2 fluorescence; actives lie on both sides; F/F0 rise rate, 10–20 s post-thallium | normalized thallium flux at 10 µM | actives 23% (n = 3,700) | AID 1715;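 active = thallium flux slope more than 3 SD above or below the plate's solvent-only control mean, mostly below; inconclusive = the two repeat wells disagreed; inactive = no significant shift from solvent-only controls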
HEK293 Tl flux: counter-screen for KCC2 modulators: effect in parental HEK293 cells | actives 46% (n = 3,700) | thallium flux FluoZin2, ouabain; baseline-ratio fluorescence slope, 10–20 s after thallium | thallium flux rate (normalised fluorescence) at 10 µM | shares compounds with Cl transport mod;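 active = thallium flux rate significantly above the same plate's solvent-only control wells, beyond their mean plus 3 SD; inconclusive = the two replicate wells gave conflicting results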
KCC2 retest ouab: modulates human KCC2 on retest with ouabain; shares compounds with Cl transport mod; HEK293-KCC2, thallium flux FluoZin2 fluorescence; bidirectional: low = inhibitor, high = activator; raw Tl+ flux slope (below DMSO = inhibition, above = activation) at 10 µM; actives 48% (n = 3,700); AID 1717;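 active = thallium flux slope beyond 3 SD from same-plate DMSO control mean in most replicates, usually higher, sometimes lower; inconclusive = repeat tests gave conflicting results; inactive = no significant difference from controls in most replicates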;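 note: slope of initial-normalized fluorescence between seconds 10 and 20 after thallium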
HEK counter2: counter-screen for KCC2 modulators: effect in parental HEK293 cells; actives 33% (n = 3,700); thallium flux FluoZin-2 fluorescence slope; shares compounds with Cl transport mod; thallium flux slope at 10 µM;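 active = thallium flux slope above the same plate's solvent-control mean plus 3 SD in both duplicate wells; inconclusive = duplicate wells that disagreed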;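 note: run without ouabain in cells lacking the KCC2 cotransporter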
Numbers stand for hits.

For CCC1(c2ccccc2)NC(=S)N(c2ccc(C)cc2)N1 (centres undefined) the results were PMI act satM6P inactive, ABCB1 block inactive, Cl transport mod 77.5, PMI activator inactive, ABCG2 block inactive, ROMK mod inactive, KCC2 secondary 0.0306, KCC2 bumet counter 0.0999, KCC2 secondary2 0.0728, HEK293 Tl flux 0.093, KCC2 retest ouab 0.092 and HEK counter2 0.0906.
Screening CC(NCc1cc(Br)ccc1OCC(=O)NCc1ccccc1)c1ccccc1 (centres undefined) returned PMI act satM6P inactive, ABCB1 block inactive, Cl transport mod inactive, PMI activator inactive, ABCG2 block inactive and ROMK mod inactive.
`O=C(NC(=S)Nc1cccc2cccnc12)c1cccs1` gave ABCB1 block inactive, Cl transport mod 2.83, ABCG2 block inactive, ROMK mod inactive, KCC2 secondary inactive, KCC2 bumet counter 0.00959, KCC2 secondary2 inactive, HEK293 Tl flux inconclusive, KCC2 retest ouab inconclusive and HEK counter2 inactive.
N#Cc1ccc(Cl)cc1NC(=O)CSc1nc2nc(-c3cccs3)cc(C(F)(F)F)c2c(=O)[nH]1 was read as Cl transport mod inactive.
Cc1cc(C)n(CC(=O)c2ccccc2)c(=O)c1C#N was read as PMI act satM6P inactive, ABCB1 block inactive, Cl transport mod inactive, PMI activator inactive, ABCG2 block inactive, ROMK mod inactive, KCC2 secondary inactive, KCC2 bumet counter inactive, KCC2 secondary2 inactive, HEK293 Tl flux inactive, KCC2 retest ouab inactive and HEK counter2 inactive.
`CCOc1ccccc1NC(=O)c1ccccc1-c1nc(-c2ccccc2OC)no1` gave PMI act satM6P inactive, ABCB1 block inactive, Cl transport mod inactive, PMI activator inactive and ABCG2 block inactive.
O=C(Nc1ccc(Cl)c(Cl)c1)Nc1nnc(CC2=CCCCC2)s1 was read as PMI act satM6P inactive, ABCB1 block inactive, Cl transport mod inactive, PMI activator inactive and ABCG2 block inactive.
Screening CCNC(=S)N/N=C(\C)c1ccc2ccccc2c1OC(F)F returned PMI act satM6P inactive, ABCB1 block inactive, Cl transport mod 7.7, PMI activator inactive, ABCG2 block inactive, ROMK mod inactive, KCC2 secondary 0.012, KCC2 bumet counter 0.062, KCC2 secondary2 inactive, HEK293 Tl flux 0.022, KCC2 retest ouab 0.046 and HEK counter2 0.015.
`COc1cc(C(=O)NC(=S)N(C)Cc2ccccc2)cc(OC)c1OC` gave PMI act satM6P inactive, ABCB1 block inactive, Cl transport mod 10.9, PMI activator inactive, ABCG2 block inactive, ROMK mod inactive, KCC2 secondary 0.0184, KCC2 bumet counter 0.0508, KCC2 secondary2 inactive, HEK293 Tl flux 0.0168, KCC2 retest ouab 0.0334 and HEK counter2 0.0122.
CC(C)CC(C(=O)OCC(=O)Nc1cccc(Cl)c1)N1C(=O)C2CC=CCC2C1=O (centres undefined) was read as PMI act satM6P inactive, ABCB1 block inactive, Cl transport mod inactive, PMI activator inactive and ABCG2 block inactive.
`Cc1c(/C=N/NC(=O)c2ccccc2O)c2ccccn2c1C(=O)c1ccc(F)cc1` gave PMI act satM6P inactive, ABCB1 block inactive, Cl transport mod -3.76, PMI activator inactive, ABCG2 block inactive, ROMK mod inactive, KCC2 secondary inactive, KCC2 bumet counter inconclusive, KCC2 secondary2 inactive, HEK293 Tl flux inactive, KCC2 retest ouab inactive and HEK counter2 inactive.
`CCN(CC)/C(Sc1ccccc1)=C(\C(Cl)=C(Cl)Cl)[N+](=O)[O-]` gave PMI act satM6P inactive, ABCB1 block inactive, Cl transport mod -4.92, PMI activator inactive, ABCG2 block inactive, KCC2 secondary inactive, KCC2 bumet counter inconclusive, KCC2 secondary2 inconclusive, HEK293 Tl flux 0.00637, KCC2 retest ouab inconclusive and HEK counter2 inactive.
COCCNC(=S)N/N=C(\C)c1ccc2cc(OC)ccc2c1 was read as PMI act satM6P inactive, ABCB1 block inactive, Cl transport mod 11, PMI activator inactive, ABCG2 block inactive, ROMK mod inactive, KCC2 secondary inactive, KCC2 bumet counter 0.035, KCC2 secondary2 inactive, HEK293 Tl flux 0.014, KCC2 retest ouab 0.032 and HEK counter2 inactive.
Screening S=c1[nH]nc(COc2ccccc2)n1Cc1ccccc1 returned PMI act satM6P inactive, ABCB1 block inactive, Cl transport mod inactive, PMI activator inactive, ABCG2 block inactive and ROMK mod inactive.
`Oc1ccc(Cl)cc1-c1cc(-c2ccccc2)n[nH]1` gave PMI act satM6P inactive, ABCB1 block inactive, Cl transport mod inactive, PMI activator inactive and ABCG2 block inactive.
CC[C@H](CO)Nc1nc(Nc2cccc(Cl)c2)c2ncn(C(C)C)c2n1 was read as Cl transport mod -2.6, KCC2 secondary inactive, KCC2 bumet counter inactive, KCC2 secondary2 inconclusive, HEK293 Tl flux inactive, KCC2 retest ouab inactive and HEK counter2 inactive.
Screening CCOC(=O)c1sc(N2N=C(C)C(N=Nc3cccc(C)c3)C2=O)nc1C (centres undefined) returned Cl transport mod 21.9, ROMK mod inactive, KCC2 secondary inactive, KCC2 bumet counter 0.0264, KCC2 secondary2 0.0384, HEK293 Tl flux 0.0161, KCC2 retest ouab 0.0355 and HEK counter2 0.0185.
Screening S=c1[nH]nc(COc2ccc(Cl)cc2)o1 returned PMI act satM6P inactive, ABCB1 block inactive, Cl transport mod -6.06, PMI activator inactive, ABCG2 block inactive, KCC2 secondary inactive, KCC2 bumet counter inconclusive, KCC2 secondary2 0.0217, HEK293 Tl flux inactive, KCC2 retest ouab inconclusive and HEK counter2 inactive.
`COC(=O)c1cccc(C23CC4(C2)[C@H](CN(Cc2cccnc2)[C@@H]4c2ccccc2)C3c2ccccc2)c1` (some centres undefined) gave Cl transport mod inactive.
